ChEMBL document CHEMBL1811758, “Inhibition of monoamine oxidase by C5-substituted phthalimide analogues” (Bioorg Med Chem, 2011)

Assays:
[1] = biological target: T1, Amine oxidase [flavin-containing] A (Homo sapiens, UniProt P21397); experiment: Inhibition of human recombinant MAOA expressed in insect cells using kynuramine substrate by fluorescence spectroscopy
T1 sequence (P21397 whole entry): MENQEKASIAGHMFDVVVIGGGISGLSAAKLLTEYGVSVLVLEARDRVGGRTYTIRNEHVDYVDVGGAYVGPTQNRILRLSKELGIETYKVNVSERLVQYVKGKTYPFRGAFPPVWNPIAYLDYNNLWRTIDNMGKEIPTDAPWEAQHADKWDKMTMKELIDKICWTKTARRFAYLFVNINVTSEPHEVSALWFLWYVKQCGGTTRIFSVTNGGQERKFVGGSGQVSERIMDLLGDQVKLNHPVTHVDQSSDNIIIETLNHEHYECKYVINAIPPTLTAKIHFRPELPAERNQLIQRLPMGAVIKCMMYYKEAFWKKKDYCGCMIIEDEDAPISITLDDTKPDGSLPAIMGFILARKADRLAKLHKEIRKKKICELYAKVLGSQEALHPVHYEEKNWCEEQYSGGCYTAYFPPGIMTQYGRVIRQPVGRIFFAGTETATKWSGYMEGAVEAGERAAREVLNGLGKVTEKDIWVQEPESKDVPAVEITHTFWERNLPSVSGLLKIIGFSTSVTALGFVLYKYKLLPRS

[2] = biological target: T2, Amine oxidase [flavin-containing] B (Homo sapiens, UniProt P27338); experiment: Inhibition of human recombinant MAOB expressed in insect cells using kynuramine substrate by fluorescence spectroscopy
T2 sequence (P27338 whole entry): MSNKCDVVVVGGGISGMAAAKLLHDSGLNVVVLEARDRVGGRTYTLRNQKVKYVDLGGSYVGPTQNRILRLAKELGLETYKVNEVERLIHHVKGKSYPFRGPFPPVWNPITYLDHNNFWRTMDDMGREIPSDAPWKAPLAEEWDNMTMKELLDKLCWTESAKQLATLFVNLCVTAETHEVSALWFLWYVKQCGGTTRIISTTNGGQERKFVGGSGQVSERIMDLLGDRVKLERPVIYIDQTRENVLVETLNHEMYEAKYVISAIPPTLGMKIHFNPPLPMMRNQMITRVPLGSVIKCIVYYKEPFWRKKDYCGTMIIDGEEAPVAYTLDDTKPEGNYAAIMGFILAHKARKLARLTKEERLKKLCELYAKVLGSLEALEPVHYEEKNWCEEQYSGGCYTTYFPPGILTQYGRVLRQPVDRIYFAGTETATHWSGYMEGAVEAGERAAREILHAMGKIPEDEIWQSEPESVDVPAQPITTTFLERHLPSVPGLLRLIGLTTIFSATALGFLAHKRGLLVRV

Homo sapiens = species: Homo sapiens; experiment: Selectivity index, ratio of Ki for human recombinant MAOA to Ki for human recombinant MAOB
Procedure, shortened: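 Recombinant human MAO-A and MAO-B from baculovirus-infected insect-cell microsomes. Kynuramine at 45 µM (A) or 30 µM (B) final, in 100 mM potassium phosphate pH 7.4 made isotonic with KCl. 37 °C for 20 min, stopped with NaOH; 4-hydroxyquinoline fluorescence read at ex 310/em 400 nm. IC50 from 9–10 concentrations, duplicate. Ki = IC50/(1+[S]/Km), Km 16.1 (A), 22.7 µM (B); ratio Ki(A)/Ki(B).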

[3] = biological target: T1, Amine oxidase [flavin-containing] A; experiment: Inhibition of human recombinant MAOA expressed in insect cells using kynuramine substrate using Cheng and Prusoff equation by fluorescence spectroscopy
[4] = biological target: T2, Amine oxidase [flavin-containing] B; experiment: Inhibition of human recombinant MAOB expressed in insect cells using kynuramine substrate using Cheng and Prusoff equation by fluorescence spectroscopy
[5] = biological target: T2, Amine oxidase [flavin-containing] B; experiment: Inhibition of human recombinant MAOB expressed in insect cells using kynuramine substrate at 100 uM by fluorescence spectroscopy
Procedure, shortened: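 Single-point MAO-B assay: inhibitor at a maximum of 100 µM, kynuramine 30 µM final, 20 min at 37 °C in isotonic 100 mM potassium phosphate, pH 7.4. NaOH was added to stop the reaction, and 4-hydroxyquinoline was measured by fluorescence (ex 310/em 400 nm). Duplicate determinations were made, with percent inhibition reported.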

[6] = biological target: T1, Amine oxidase [flavin-containing] A; experiment: Inhibition of human recombinant MAOA expressed in insect cells using kynuramine substrate at 100 uM by fluorescence spectroscopy
Procedure, shortened: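 MAO-A (insect-cell microsomes) was incubated with kynuramine (45 µM final) for 20 min at 37 °C in isotonic phosphate buffer, pH 7.4, with inhibitor at a maximum tested concentration of 100 µM. The reaction was stopped with NaOH, and 4-hydroxyquinoline was read fluorometrically (ex 310/em 400 nm). Percent inhibition is the mean of duplicates.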

[7] = biological target: T1, Amine oxidase [flavin-containing] A; experiment: Time dependent inhibition of human recombinant MAOA expressed in insect cells at 13.42 uM preincubated 0 to 60 mins before kynuramine substrate addition by fluorescence spectroscopy
Procedure, shortened: (§1)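 Enzyme (0.03 mg/mL) was preincubated with inhibitor for 0, 15, 30 or 60 min at 37 °C in isotonic 100 mM potassium phosphate, pH 7.4. Preincubation inhibitor was 13.42 µM for MAO-A and 5.00 µM for MAO-B. Kynuramine was then added (45 µM for MAO-A, 30 µM for MAO-B), giving final enzyme 0.015 mg/mL and final inhibitor 6.71 µM (A) or 2.5 µM (B). After 15 min at 37 °C and NaOH stop, 4-hydroxyquinoline fluorescence was read, in triplicate.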

[8] = biological target: T1, Amine oxidase [flavin-containing] A; experiment: Reversible inhibition of human recombinant MAOA expressed in insect cells using kynuramine substrate by Lineweaver-Burk plot
Procedure, shortened: (§2)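 Kynuramine at 15, 30, 60 and 90 µM; MAO-A at 0.015 mg/mL in the reaction; inhibitor at 0, 1.7, 3.4 and 6.8 µM. Reactions ran in isotonic potassium phosphate (100 mM, pH 7.4) at 37 °C for 20 min and were stopped with NaOH. Initial rates were read by 4-hydroxyquinoline fluorescence (ex 310/em 400 nm) and plotted double-reciprocally.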

[9] = biological target: T2, Amine oxidase [flavin-containing] B; experiment: Time dependent inhibition of human recombinant MAOB expressed in insect cells at 5 uM preincubated 0 to 60 mins before kynuramine substrate addition by fluorescence spectroscopy; procedure, shortened: as §1
[10] = biological target: T2, Amine oxidase [flavin-containing] B; experiment: Reversible inhibition of human recombinant MAOB expressed in insect cells using kynuramine substrate by Lineweaver-Burk plot
Procedure, shortened: (§3)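 Initial MAO-B rates (0.015 mg/mL enzyme) were measured at kynuramine 15, 30, 60 and 90 µM, without inhibitor and with 0.625, 1.25 or 2.5 µM inhibitor. Incubation was 20 min at 37 °C in isotonic 100 mM potassium phosphate, pH 7.4, followed by NaOH stop. 4-Hydroxyquinoline fluorescence (ex 310/em 400 nm) was read, and Lineweaver–Burk plots were drawn.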

[11] = biological target: T1, Amine oxidase [flavin-containing] A; experiment: Competitive inhibition of human recombinant MAOA expressed in insect cells using kynuramine substrate by Lineweaver-Burk plot; procedure, shortened: as §2
[12] = biological target: T2, Amine oxidase [flavin-containing] B; experiment: Competitive inhibition of human recombinant MAOB expressed in insect cells using kynuramine substrate by Lineweaver-Burk plot; procedure, shortened: as §3

SMILES	IC50 [1] [nM]	IC50 [2] [nM]	Ratio Ki (Homo sapiens)	Ki [3] [nM]	Ki [4] [nM]	also measured
O=C1NC(=O)c2cc(OCCCc3ccccc3)ccc21	1730	50	21	460	20	–
O=C1c2ccccc2C(=O)N1c1ccccc1 [N-PHENYL-PHTHALIMIDE]	–	–	–	–	–	inhibition at 100 µM [5]: 50.3%; inhibition at 100 µM [6]: 10.5%
O=C1NC(=O)c2cc(Oc3ccc(Br)cc3)ccc21	1080	55	12	285	24	–
O=C1NC(=O)c2cc(OC/C=C/c3ccccc3)ccc21	8990	46	120	2370	20	–
O=C1c2ccccc2C(=O)N1Cc1ccccc1	–	–	–	–	–	inhibition at 100 µM [5]: 20.2%; inhibition (INH) ([6]; 100 µM): Not Active
O=C1NC(=O)c2cc(Oc3ccc4ccccc4c3)ccc21	920	33	17	200	10	–
O=C1NC(=O)c2cc(Oc3ccccc3)ccc21	5850	2490	1	1540	1070	TDI [7]: Not Active; inhibition (INH) [8]: Active; TDI [9]: Not Active; inhibition (INH) [10]: Active; inhibition (INH) [11]: Active; inhibition (INH) [12]: Active
O=C1NC(=O)c2ccccc21 [PHTHALIMIDE]	–	134000	–	–	–	–
